In brackets after ≈: the same amount, converted by molar mass.
Columns and labels:
Format in all cases: cell-based
[1] = tested on: S. aureus ATCC 43300; assay: MIC, 96-well microtiter broth dilution; details: Staphylococcus aureus, ATCC43300|MRSA, read-out: MIC S. aureus ATCC 43300
[2] = tested on: E. coli ATCC 8739; assay: MIC, 96-well microtiter broth dilution; details: Escherichia coli, ATCC8739, read-out: MIC E. coli ATCC 8739
[3] = tested on: S. epidermidis ATCC 12228; assay: MIC, 96-well microtiter broth dilution; details: Staphylococcus epidermidis, ATCC12228, read-out: MIC S. epidermidis ATCC 12228
[4] = tested on: E. faecalis ATCC 29212; assay: MIC, 96-well microtiter broth dilution; details: Enterococcus faecalis, ATCC29212, read-out: MIC E. faecalis ATCC 29212
[5] = tested on: S. aureus ATCC BAA-41; assay: MIC, 96-well microtiter broth dilution; details: Staphylococcus aureus, ATCCBAA41|MRSA, read-out: MIC S. aureus ATCC BAA-41
[6] = tested on: S. aureus ATCC BAA-1747; assay: MIC, 96-well microtiter broth dilution; details: Staphylococcus aureus, ATCCBAA1747|MRSA, read-out: MIC S. aureus ATCC BAA-1747
[7] = tested on: E. faecium ATCC 49624; assay: MIC, 96-well microtiter broth dilution; details: Enterococcus faecium, ATCC49624, read-out: MIC E. faecium ATCC 49624
[8] = tested on: S. aureus ATCC 29213; assay: MIC, 96-well microtiter broth dilution; details: Staphylococcus aureus, ATCC29213, read-out: MIC S. aureus ATCC 29213
[9] = tested on: S. aureus ATCC BAA-1720; assay: MIC, 96-well microtiter broth dilution; details: Staphylococcus aureus, ATCCBAA1720|MRSA, read-out: MIC S. aureus ATCC BAA-1720
[10] = tested on: E. coli ATCC 25922; assay: MIC, 96-well microtiter broth dilution; details: Escherichia coli, ATCC25922, read-out: MIC E. coli ATCC 25922
[11] = tested on: E. faecium ATCC 700221; assay: MIC, 96-well microtiter broth dilution; details: Enterococcus faecium, ATCC700221, read-out: MIC E. faecium ATCC 700221
[12] = tested on: E. coli ATCC BAA-2469; assay: MIC, 96-well microtiter broth dilution
[13] = tested on: S. aureus ATCC 29213; assay: In vitro drug resistance development, serial passage
How it was run: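 Serial passage against S. aureus ATCC 29213: culture from the 0.5 × MIC well of the prior MIC plate diluted to 5 × 10^5 CFU mL−1 and exposed to a range of test compound concentrations. MIC read after 24 h at 37 °C. Cycle repeated 35 times. Ciprofloxacin, vancomycin and rifampin passaged in parallel.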

With `Cc1cc(/C=C2\Sc3ccccc3N2CCCN2CCCCC2)c2ccccc2[n+]1C.[I-]` [Compound 4a3, (Z)-1,2-Dimethyl-4-((3-(3-(piperidin-1-yl)propyl)benzo[d]thiazol-2(3H)-ylidene)methyl)quinolin-1-ium iodide] the MIC [1] was 32 µg/mL, the MIC [2] was 4 µg/mL and the MIC [3] was 8 µg/mL. The MIC [4] was 64 µg/mL, the MIC [5] was 8 µg/mL and the MIC [6] was 32 µg/mL. For the same molecule, the MIC [7] was 32 µg/mL, the MIC [8] was 32 µg/mL and the MIC [9] was 32 µg/mL. For the same molecule, the MIC [10] was 4 µg/mL and the MIC [11] was 32 µg/mL.

`C[n+]1ccc(/C=C2\Sc3ccccc3N2CCCN2CCCCC2)c2ccccc21.[I-]` [Compound 4b3, (Z)-1-Methyl-4-((3-(3-(piperidin-1-yl)propyl)benzo[d]thiazol-2(3H)-ylidene)methyl)quinolin-1-ium iodide] showed an MIC [1] of 8 µg/mL, an MIC [2] of 4 µg/mL and an MIC [3] of 2 µg/mL. The MIC [4] was > 64 µg/mL, the MIC [5] was 4 µg/mL and the MIC [6] was 8 µg/mL. It also gave an MIC [7] of 32 µg/mL, an MIC [8] of 32 µg/mL and an MIC [9] of 16 µg/mL. For the same molecule, the MIC [10] was 2 µg/mL and the MIC [11] was 32 µg/mL.

With `C[n+]1c(/C=C/c2c[nH]c3ccccc23)cc(/C=C2\Sc3ccccc3N2CCCN2CCOCC2)c2ccccc21.[I-]` [Compound 4c1, 2-((E)-2-(1H-Indol-3-yl)vinyl)-1-methyl-4-((Z)-(3-(3-morpholinopropyl)benzo[d]thiazol-2(3H)-ylidene)methyl)quinolin-1-ium iodide] the MIC [1] was 16 µg/mL, the MIC [2] was 64 µg/mL and the MIC [3] was 2 µg/mL. It also gave an MIC [4] of 16 µg/mL, an MIC [5] of 16 µg/mL and an MIC [6] of 16 µg/mL. It also gave an MIC [7] of 16 µg/mL, an MIC [8] of 16 µg/mL and an MIC [9] of 16 µg/mL. The MIC [10] was 8 µg/mL and the MIC [11] was 8 µg/mL.

In the case of `C[n+]1c(/C=C/c2ccc(O)cc2)cc(/C=C2\Sc3ccccc3N2CCCN2CCOCC2)c2ccccc21.[I-]` [Compound 4c2, 2-((E)-4-Hydroxystyryl)-1-methyl-4-((Z)-(3-(3-morpholinopropyl)benzo[d]thiazol-2(3H)-ylidene)methyl)quinolin-1-ium iodide], the MIC [1] is reported as 16 µg/mL, the MIC [2] is reported as 32 µg/mL and the MIC [3] is reported as 4 µg/mL. It also gave an MIC [4] of 16 µg/mL, an MIC [5] of 8 µg/mL and an MIC [6] of 16 µg/mL. For the same molecule, the MIC [7] was 8 µg/mL, the MIC [8] was 16 µg/mL and the MIC [9] was 32 µg/mL. It also gave an MIC [10] of 4 µg/mL and an MIC [11] of 4 µg/mL.

With `C[n+]1c(/C=C/c2c[nH]c3ccccc23)cc(/C=C2\Sc3ccccc3N2CCCN2CCCC2)c2ccccc21.[I-]` [Compound 4d1, 2-((E)-2-(1H-Indol-3-yl)vinyl)-1-methyl-4-((Z)-(3-(3-(pyrrolidin-1-yl)propyl)benzo[d]thiazol-2(3H)-ylidene)methyl)quinolin-1-ium iodide] the MIC [1] was 8 µg/mL, the MIC [2] was 16 µg/mL and the MIC [3] was 2 µg/mL. It also gave an MIC [4] of 32 µg/mL, an MIC [5] of 4 µg/mL and an MIC [6] of 8 µg/mL. It also gave an MIC [7] of 8 µg/mL, an MIC [8] of 16 µg/mL and an MIC [9] of 8 µg/mL. The MIC [10] was 4 µg/mL and the MIC [11] was 16 µg/mL.

Molecule `C[n+]1c(/C=C/c2ccc(O)cc2)cc(/C=C2\Sc3ccccc3N2CCCN2CCCC2)c2ccccc21.[I-]` [Compound 4d2, 2-((E)-4-Hydroxystyryl)-1-methyl-4-((Z)-(3-(3-(pyrrolidin-1-yl)propyl)benzo[d]thiazol-2(3H)-ylidene)methyl)quinolin-1-ium iodide] has an MIC [1] of 32 µg/mL, an MIC [2] of 32 µg/mL and an MIC [3] of 16 µg/mL. The MIC [4] was 64 µg/mL, the MIC [5] was 32 µg/mL and the MIC [6] was 32 µg/mL. For the same molecule, the MIC [7] was 32 µg/mL, the MIC [8] was 32 µg/mL and the MIC [9] was 32 µg/mL. It also gave an MIC [10] of 32 µg/mL and an MIC [11] of 32 µg/mL.

In the case of `CSc1ccc(/C=C/c2cc(/C=C3\Sc4ccccc4N3CCCN3CCCC3)c3ccccc3[n+]2C)cc1.[I-]` [Compound 4d3, 1-Methyl-2-((E)-4-(methylthio)styryl)-4-((Z)-(3-(3-(pyrrolidin-1-yl)propyl)benzo[d]thiazol-2(3H)-ylidene)methyl)quinolin-1-ium iodide], the MIC [1] is reported as 32 µg/mL, the MIC [2] is reported as 32 µg/mL and the MIC [3] is reported as 16 µg/mL. It also gave an MIC [4] of 64 µg/mL, an MIC [5] of 32 µg/mL and an MIC [6] of 32 µg/mL. It also gave an MIC [7] of 64 µg/mL, an MIC [8] of 16 µg/mL and an MIC [9] of 32 µg/mL. The MIC [11] was 32 µg/mL.

For `CC1(C)S[C@@H]2[C@H](NC(=O)[C@H](N)c3ccccc3)C(=O)N2[C@H]1C(=O)O` [amp, ampicillin, reference compound], the MIC [1] was > 64 µg/mL, the MIC [2] was 2 µg/mL (≈ 5.72 µM) and the MIC [3] was > 64 µg/mL. For the same molecule, the MIC [4] was 0.5 µg/mL (≈ 1.43 µM), the MIC [5] was > 64 µg/mL and the “MIC against antibiotics resistant E. coli mutant NDM-1 strain” value [12] was > 64 µg/mL. The MIC [6] was > 64 µg/mL, the MIC [7] was 0.25 µg/mL (≈ 0.715 µM) and the MIC [8] was > 64 µg/mL. For the same molecule, the MIC [9] was > 64 µg/mL, the MIC [10] was 1 µg/mL (≈ 2.86 µM) and the MIC [11] was > 64 µg/mL.

`O=C(O)c1cn(C2CC2)c2cc(N3CCNCC3)c(F)cc2c1=O` [ciprofloxacin] was tested, and the “Increase of MIC after 35 passages” value [13] was 32 fold.

`COc1cccc(OC)c1C(=O)N[C@@H]1C(=O)N2[C@@H]1SC(C)(C)[C@@H]2C(=O)O` [meth, methicillin, reference compound] was tested, and the MIC [1] was 512 µg/mL (≈ 1350 µM), the MIC [2] was > 64 µg/mL and the MIC [3] was 0.5 µg/mL (≈ 1.31 µM). For the same molecule, the MIC [4] was 1 µg/mL (≈ 2.63 µM), the MIC [5] was 1020 µg/mL (≈ 2690 µM) and the “MIC against antibiotics resistant E. coli mutant NDM-1 strain” value [12] was > 64 µg/mL. The MIC [6] was 256 µg/mL (≈ 673 µM), the MIC [7] was 4 µg/mL (≈ 10.5 µM) and the MIC [8] was 0.5 µg/mL (≈ 1.31 µM). For the same molecule, the MIC [9] was 1020 µg/mL (≈ 2690 µM), the MIC [10] was 2 µg/mL (≈ 5.26 µM) and the MIC [11] was 1.5 µg/mL (≈ 3.94 µM).

In the case of `CO[C@H]1/C=C/O[C@@]2(C)Oc3c(C)c(O)c4c(O)c(c(/C=N/N5CCN(C)CC5)c(O)c4c3C2=O)NC(=O)/C(C)=C\C=C\[C@H](C)[C@H](O)[C@@H](C)[C@@H](O)[C@@H](C)[C@H](OC(C)=O)[C@@H]1C` [rif, rifampin, reference compound], the MIC [1] is reported as < 0.125 µg/mL, the MIC [2] is reported as 8 µg/mL (≈ 9.72 µM) and the MIC [3] is reported as 1 µg/mL (≈ 1.22 µM). For the same molecule, the MIC [4] was 0.5 µg/mL (≈ 0.608 µM), the MIC [5] was < 0.125 µg/mL and the “MIC against antibiotics resistant E. coli mutant NDM-1 strain” value [12] was > 64 µg/mL. The “Increase of MIC after 35 passages” value [13] was 8192 fold, the MIC [6] was < 0.125 µg/mL and the MIC [7] was < 0.125 µg/mL. For the same molecule, the MIC [8] was 0.5 µg/mL (≈ 0.608 µM), the MIC [9] was < 0.125 µg/mL and the MIC [10] was 4 µg/mL (≈ 4.86 µM). The MIC [11] was < 0.125 µg/mL.

For `CN[C@H](CC(C)C)C(=O)N[C@H]1C(=O)N[C@@H](CC(N)=O)C(=O)N[C@H]2C(=O)N[C@H]3C(=O)N[C@H](C(=O)N[C@H](C(=O)O)c4cc(O)cc(O)c4-c4cc3ccc4O)[C@H](O)c3ccc(c(Cl)c3)Oc3cc2cc(c3O[C@@H]2O[C@H](CO)[C@@H](O)[C@H](O)[C@H]2O[C@H]2C[C@](C)(N)[C@H](O)[C@H](C)O2)Oc2ccc(cc2Cl)[C@H]1O` [van, vancomycin, reference compound], the MIC [1] was 2 µg/mL (≈ 1.38 µM), the MIC [2] was > 64 µg/mL and the MIC [3] was > 64 µg/mL. For the same molecule, the MIC [4] was 2 µg/mL (≈ 1.38 µM), the MIC [5] was 2 µg/mL (≈ 1.38 µM) and the “MIC against antibiotics resistant E. coli mutant NDM-1 strain” value [12] was > 64 µg/mL. For the same molecule, the “Increase of MIC after 35 passages” value [13] was 512 fold, the MIC [6] was 1 µg/mL (≈ 0.69 µM) and the MIC [7] was 0.5 µg/mL (≈ 0.345 µM). For the same molecule, the MIC [8] was 2 µg/mL (≈ 1.38 µM), the MIC [9] was 0.5 µg/mL (≈ 0.345 µM) and the MIC [10] was > 64 µg/mL. It also gave an MIC [11] of 1020 µg/mL (≈ 707 µM).
